Screening results from PubChem BioAssay.
STEP inh: STEP phosphatase inhibitors, primary screen, biochemical, fluorescence intensity, uHTS. Tyrosine-protein phosphatase non-receptor type 5 (Homo sapiens), P54829. recombinant STEP, OMFP fluorogenic substrate. inhibition, % at 20 µM. 360,000 tested, 0.25% active;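 active means inhibition at 20 µM, scaled per plate between control wells, above about 37%, limit read from the data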;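 further: 0% = DMSO with enzyme and substrate and 100% = substrate only without enzyme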
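Measure: Control-normalized % inhibition with plate pattern correction | Test system: STEP phosphatase, cell-free reaction | Medium: pH 6.0 Bis-Tris with DTT and Tween 20 | Technique: Fluorescence, 480/540 nm | Times: Reaction 20 min, ambient temperature | Doses: Single compound dose of 20 µM, 1% DMSO final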
Scp1 inh: Scp-1 phosphatase inhibitors, primary screen, biochemical, colorimetric, uHTS | Recombinant Scp1, phosphopeptide, malachite green phosphate absorbance | AID 493091, 2011 | inhibition, % at 20 µM | Carboxy-terminal domain RNA polymerase II polypeptide A small phosphatase 1 (Homo … | 340,000 tested, 0.88% active;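 active means inhibition above about 50% at 20 µM, limit read from the data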;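 further: plate controls were DMSO wells with enzyme for no effect and wells lacking enzyme for full effect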
Target sequence (Q9GZU7 76-261 limits assumed): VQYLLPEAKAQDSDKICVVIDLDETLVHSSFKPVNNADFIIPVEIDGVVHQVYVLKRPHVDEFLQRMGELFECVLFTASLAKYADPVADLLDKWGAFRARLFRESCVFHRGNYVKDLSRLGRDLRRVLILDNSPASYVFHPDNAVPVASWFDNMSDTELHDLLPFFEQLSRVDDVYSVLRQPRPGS
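Times: enzyme reaction 45 min at room temperature, colour 5 min, stabilisation 30 min. Material: SCP-1 catalytic fragment, aa 76-261. Medium: Acidic Tris acetate buffer with magnesium and detergent. Signal: colorimetric free-phosphate detection, absorbance 630 nm. Read-out basis: % inhibition of SCP-1 phosphate liberation. Reagent: Phosphorylated 17-residue peptide substrate.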
SUMO HTRF inh: inhibitors of in vitro SUMOylation cascade, primary screen, biochemical, HTRF, uHTS | 290,000 tested, 0.36% active | inhibition, % at 35 µM | HTRF SUMOylation assay, SAE1/SAE2 + UBC9; in the data active means inhibition above about 50%, passing the limit was not always enough; inconclusive means no clear call, values can overlap the other calls
Target sequence (P63279 whole entry, looked up): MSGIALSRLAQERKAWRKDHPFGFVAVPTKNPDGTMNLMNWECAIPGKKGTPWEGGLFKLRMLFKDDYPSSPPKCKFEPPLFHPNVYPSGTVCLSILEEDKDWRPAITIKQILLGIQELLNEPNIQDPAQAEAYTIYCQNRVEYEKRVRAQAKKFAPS
SUMO1-SIM PPI: modulators of SUMO1 protein-protein interactions, primary screen, biochemical, uHTS; SUMO1 binding to a labelled peptide, TR-FRET, 1 h; Small ubiquitin-related modifier 1 (Homo sapiens), P63165; 360,000 tested, 0.33% active; AID 602429, 2012; inhibition, % at 20 µM; in the data active means inhibition above about 37%
Target sequence (P63165 whole entry, looked up): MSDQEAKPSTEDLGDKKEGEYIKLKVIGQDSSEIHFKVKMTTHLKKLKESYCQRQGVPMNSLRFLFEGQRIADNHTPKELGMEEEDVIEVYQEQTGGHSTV
DNMT1 inh: human DNMT1 methyltransferase inhibitors, primary screen, biochemical, molecular beacon, fluorescence, HinP1I cleavage, uHTS; inhibition (reported as % activation of signal), % at 10 µM; AID 588458, 2011; DNA (cytosine-5)-methyltransferase 1 (Homo sapiens), P26358; 360,000 tested, 0.83% active; in the data active means inhibition above about 50%
LMPTP inh: LMPTP phosphatase inhibitors, primary screen, biochemical, fluorescence intensity, uHTS; recombinant LMPTP-A, OMFP fluorogenic substrate; inhibition, % at 20 µM; 360,000 tested, 0.22% active; AID 651560, 2012;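 active means compounds that cut the enzyme signal by at least half of the control window in the single-dose screen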;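 further: plate controls were DMSO wells with enzyme plus substrate for no effect and substrate without enzyme for full effect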
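Test system: LMPTP-A phosphatase enzyme; input: 0.625 nM LMPTP-A final; reagent: OMFP substrate, 400 µM final; compound dosing: 20 µM single dose, 3% DMSO; incubation: 50 min dark incubation at room temperature; measured by: endpoint fluorescence intensity from OMFP dephosphorylation; measure: % inhibition relative to no-enzyme and uninhibited control wells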
Active calls of the source: *; ? = inconclusive; / = no result given. Rows were chosen to be rich in hits. Some 1.9% of all compounds tested hit in one or more screens of this group.

SMILES	STEP inh	Scp1 inh	SUMO HTRF inh	SUMO1-SIM PPI	DNMT1 inh	LMPTP inh
CCc1nc(SCC(=O)O)c(C#N)c2c1CCCC2	2	-8	18	6	6	0
CC1=NN(c2ccc(C)cc2)C(=O)/C1=C/c1ccc(-c2cc([N+](=O)[O-])ccc2O)o1	7	20	24	80*	41	25
O=C(O)c1ccc(-n2c(=O)c3ccccc3c3ccccc3c2=O)cc1	1	-8	8	2	5	0
Nc1cccc2[nH]c(C(F)(F)F)nc12	3	-4	-3	68*	-12	-4
CC1(OC(=O)c2cccs2)C(=O)C=C2C=C3CCCN3C=C2C1=O (stereo not drawn)	9	55*	56	23	100*	11
Cc1cccc2cc(-c3nc4ccc(C(=O)O)cc4[nH]3)c(=O)oc12	18	58*	?	-4	0	4
Nc1c(C(=O)Nc2ccc(Br)cc2)sc2nc(N3CCOCC3)c3c(c12)CCCC3	-4	/	/	2	50*	-1
Cn1c2ccccc2c2cnn(CC(=O)Nc3ccc(Cl)cc3)c(=O)c21	-2	-3	52*	-4	40	0
Cc1cccc(C)c1NC(=O)CN(C)C(=O)COc1cccc2c1OC(C)(C)C2	1	5	/	19	1	0
CCOc1ccccc1NC(=O)NCc1ccccn1	-1	0	0	3	-2	0
CC(C)N1CCC(C)(C(=O)Nc2ccc(Cl)c(Cl)c2)C1 (stereo not drawn)	-2	/	/	0	4	0
COc1cc2c(cc1OC)C(=O)C(c1ccc3c(c1)OCO3)CC2 (stereo not drawn)	2	/	/	-2	5	1
Cc1oc2c(c(C)cc3oc(=O)c(CC(=O)NCC(=O)NCC(=O)O)c(C)c32)c1C	1	/	53*	-7	3	-1
S=c1[nH]nc2ccc3ccccc3n12	0	/	/	-3	-1	71*
Cc1ccc(C)c(-c2nc3ccc(N)cc3[nH]2)c1	0	-8	50*	1	-8	-1
COc1cc(NC(=S)NCCC(c2ccccc2)c2ccccc2)cc(OC)c1	2	-10	-30	-4	-10	2
Cc1ccc2nc(C)cc(C(=O)OCC(=O)Nc3c(C)n(C)n(-c4ccccc4)c3=O)c2c1	0	-5	16	-6	3	-2
O[C@@H]1CN(Cc2ccc(-n3cccn3)cc2)CC[C@H]1N1CCN(c2ccccc2F)CC1	1	-6	18	-2	0	0
Cn1cc(SCC(=O)NCc2ccc(F)cc2)c2ccccc21	-2	-6	-1	-2	4	0
Cc1cc2nc(-c3ccc(SCc4ccc(C(=O)O)cc4)nc3)[nH]c2cc1C	92*	79*	28	21	-1	68*
CC(=O)Oc1cc(C(=O)OCC(=O)NC23CC4CC(CC(C4)C2)C3)cc(OC(C)=O)c1OC(C)=O	2	70*	/	9	16	22
CCOc1c(O)ccc(/C=C2\SC(=S)NC2=O)c1[N+](=O)[O-]	2	1	50*	1	-7	11
O=C(COc1ccc(/C=N/NC(=O)c2cc3ccccc3o2)cc1Cl)Nc1ccccc1	54*	80*	-10	-2	71*	32
O=c1cc(-c2cc3ccccc3o2)c2cc(O)ccc2o1	12	28	18	-7	-2	58*
CC(=O)c1ccc(NC(=S)Nc2cccc3cnccc23)cc1	5	-1	98*	-30	-7	5
SMILES	STEP inh	Scp1 inh	SUMO HTRF inh	SUMO1-SIM PPI	DNMT1 inh	LMPTP inh
Cc1ccc(C)n1-c1sccc1C(=O)O	75*	80*	29	66*	107*	40
CCOCCCNC(=O)c1ccc(Cn2c(=S)[nH]c3c([nH]c4ccc(OC)cc43)c2=O)cc1	-2	-2	18	1	-19	0
CC1CCN(C(=O)CNC(=O)c2cccc(OC(F)F)c2)CC1	-2	-19	8	-4	0	-1
O=C(N/N=C\c1cn[nH]c1-c1ccc(Cl)cc1)c1cccs1	-2	2	52*	-1	47	-2
COc1cccc(/C=N/NC(=O)c2cc3c(OC)cccc3[nH]2)c1O	1	-11	21	51*	5	-1
CC(=O)Nc1cc(-c2ccccc2N(C)C)cn2c(-c3cccc(C(F)(F)F)c3)cnc12	-33	/	/	-10	61*	-1
CC[n+]1c(/C=C/C=C/N(C(C)=O)c2ccccc2)sc2cc(OC)ccc21	/	61*	-6	/	/	/
CCOc1ccc(CCNS(=O)(=O)c2ccc3c(c2)N(C(C)=O)CCO3)cc1OCC	2	-2	9	-5	0	0
Cc1ccc(NS(=O)(=O)c2cccc3nsnc23)cc1	2	0	-4	-33	0	-1
Cc1c(NC2=NC(C)(C)Cc3ccccc32)c(=O)n(-c2ccccc2)n1C	-2	13	28	1	4	-1
Cc1ccc(NC(=O)CN2C(=O)S/C(=C/c3ccc(O)c([N+](=O)[O-])c3)C2=O)cc1C	24	76*	/	3	-9	80*
CCOC(=O)CCSCC(=O)Nc1nnc(C)s1	2	-4	-8	0	1	-2
Cc1cccn2c(=O)c(C=O)c(N3CCN(c4ccc(F)cc4)CC3)nc12	-5	-4	0	-13	-2	0
CCOc1ccccc1NC(=S)Nc1ccc(S(N)(=O)=O)cc1	1	1	6	0	-5	0
COc1ccc(NC(=O)Nc2nnc(-c3ccccc3SCc3ccccc3)s2)cc1	0	0	11	-1	23	2
CCNC(=S)N/N=C/c1cccs1	0	-2	19	-10	-1	0
COc1ccc(NS(=O)(=O)c2ccc(C)c(C(=O)NCC(c3ccco3)N(C)C)c2)cc1 (stereo not drawn)	-1	-8	/	-18	-5	-8
CSc1nc(C)nc(N/C=C(\C#N)S(=O)(=O)c2ccccc2Cl)n1	-3	3	15	-3	-1	-1
N#CC(c1nc2ccccc2nc1N1CCCCC1)S(=O)(=O)c1ccc(Cl)cc1 (stereo not drawn)	/	/	75*	/	/	/
Cn1c(C(=O)OC(C(=O)NCC2CCCO2)c2cccnc2)cc2sccc21 (stereo not drawn)	0	57*	2	-6	2	2
C[n+]1ccccc1/C=C/c1ccccc1Cl	-2	98*	4	-7	1	-3
